This is a sample that favours compounds with a hit; in the whole collection about 2.1% have one here.
miR-122 sensor: blocks miR-122 activity in Huh7 sensor cells | Huh7 miR-122 Renilla luciferase sensor, 48 h; neutral wells = 0, positive control = 100 | activation (reporter increase), % at 12.5 µM | 0.3% of 340,000 active | AID 602342;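 active = mean replicate activation score at least 90 and every replicate individually at or above 90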;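 note: higher luciferase means less miR-122 activity so hits act as miR-122 inhibitors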
CAL PDZ FP-1: CAL PDZ (human) peptide binding inhibition; inhibition, % at 24.9 µM; 0.92% of 300,000 active; purified CAL PDZ, TMR-peptide fluorescence polarization, 1 h;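 active = mean inhibition of at least 30% with at least half of replicates also reaching 30%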;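 note: 0% = DMSO neutral control and 100% = excess unlabeled competitor peptide PRC23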
ARNT TACC3 PPI: ARNT/TACC3 interaction disruption; AlphaScreen His-ARNT PAS-B/GST-TACC3 binding, luminescence; TACC3 fragment carries E629A point mutation; inhibition, % at 9.99 µM; Q9Y6A5; 0.66% of 390,000 active;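 active = mean inhibition of replicates at least 50% and at least half of replicates each reaching 50%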;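 note: 0% = complete ARNT plus TACC3 wells and 100% = ARNT alone without TACC3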
CAL PDZ FP-2: human CAL PDZ-peptide interaction inhibition. Q9HD26. purified CAL PDZ, TMR-peptide fluorescence polarization, 1 h. inhibition, % at 20 µM. 0.02% of 330,000 active. AID 504414;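 active = highest replicate inhibition of at least 40%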;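 note: plate controls were DMSO neutral control wells for no effect and unlabeled competitor peptide control wells for full effect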
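Test system: tagged CAL PDZ domain / Buffer or medium: sodium phosphate/NaCl buffer pH 7.4 with TCEP, IgG, Thesit / Reagent: TMR-labelled reporter peptide T*-PRC34 bound in PDZ groove / Compound dosing: single point, 20 µM / Schedule: 1 h incubation at room temperature before polarization reading / Technique: fluorescence polarization (mP) / Benchmarks: unlabelled peptide, DMSO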
SR-BI DiI inh: mouse SR-BI HDL lipid transfer inhibition; Q61009; ldlA[mSR-BI] CHO cells, DiI-HDL uptake fluorescence, 3 h; inhibition, % at 12.5 µM; 0.96% of 320,000 active; AID 488896;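 active = mean replicate inhibition of at least 70% and a set share of replicates each scoring 70 or more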;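 note: 0% = median of neutral control wells and 100% = median of positive control wells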
Target sequence (Q61009 whole entry, looked up): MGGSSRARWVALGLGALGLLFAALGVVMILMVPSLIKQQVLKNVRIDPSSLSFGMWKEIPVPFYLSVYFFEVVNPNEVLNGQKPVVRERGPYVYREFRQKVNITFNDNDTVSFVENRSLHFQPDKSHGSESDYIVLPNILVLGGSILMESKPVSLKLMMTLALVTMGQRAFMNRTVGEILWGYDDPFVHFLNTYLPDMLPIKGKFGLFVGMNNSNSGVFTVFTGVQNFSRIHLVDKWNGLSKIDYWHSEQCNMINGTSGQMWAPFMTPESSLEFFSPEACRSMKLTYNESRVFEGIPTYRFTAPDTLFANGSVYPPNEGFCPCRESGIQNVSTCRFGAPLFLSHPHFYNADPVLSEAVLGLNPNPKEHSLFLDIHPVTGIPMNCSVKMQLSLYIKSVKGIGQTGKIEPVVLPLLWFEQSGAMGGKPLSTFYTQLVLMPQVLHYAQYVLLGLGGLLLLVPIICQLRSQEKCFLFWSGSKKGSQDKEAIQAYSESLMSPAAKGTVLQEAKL
SR-BI uptake up: activators of SR-BI mediated HDL lipid uptake; CHO ldlA[mSR-BI] cells, DiI-HDL uptake fluorescence, 3 h; 100 = double the neutral-control signal; AID 504775; activation, % at 12.5 µM; 0.096% of 320,000 active;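 active = mean replicate activation of at least 60% and every replicate at or above 60%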;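 note: 0% = median plate neutral-control signal and 100% = twice that signal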
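Material – SR-BI-overexpressing, LDLR-lacking CHO cells · Medium – BSA-supplemented, HEPES-buffered Ham's F12, pH 7.4 · Doses – single concentration · Times – compound with DiI-HDL co-incubation, 3 h at 37 °C · Measured by – bottom-read fluorescence, 550/595 nm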
An asterisk follows results filed as active; . = not tested or not shown; [ ] = another dose, or the depositor's remark.

SMILES	miR-122 sensor	CAL PDZ FP-1	ARNT TACC3 PPI	CAL PDZ FP-2	SR-BI DiI inh	SR-BI uptake up
O=C(Cn1ncc(N2CCOCC2)c(Cl)c1=O)c1ccc(Cl)cc1	5	34*	-4	0	-8	8
O=C(CSc1nc2cccnc2n1Cc1ccccc1)NCc1ccco1	9	65*	-5	.	-24	24
C[C@H]1CN([C@@H](C)CO)C(=O)c2ccccc2-c2ccccc2CO[C@H]1CN(C)Cc1ccc(F)cc1	.	.	17	.	.	.
CC1=NC(C)(C)Cc2c(C)cccc21	0	-4	13	0	-3	3
CCN(CC)S(=O)(=O)c1ccc(NS(=O)(=O)c2ccc(C)c(C)c2)cc1	183*	-3	1	0	-4	4
O=C(NC1CCCC1)c1ccc(CS(=O)(=O)c2ccc(Cl)cc2)o1	1	70*	-3	-2	-32	32
Cc1cccc(NC(=O)NNC(=O)c2ccccn2)c1	-9	-3	48*	1	-35	35
CCn1ccnc1CN1CCc2c([nH]c3ccccc23)C1C(C)(C)C (stereo not drawn)	-12	80*	11	-1	-5	5
CCOC(=O)c1c(N)c(C#N)c2n1CCCCC2	4	37*	0	.	-1	1
O=C(CN1C(=O)c2ccccc2C1=O)OCC(=O)c1ccc(F)cc1	3	1	-3	-3	-27	27
CC(=O)N1CCC(=NNC(=O)c2cc3ccccc3cc2O)CC1	-10	55*	-2	-1	21	-21
CCCCNc1c(-c2ccc(SC3CCCCC3)c(OC)c2)nc2ccc(Cl)cn12	11	-3	0	0	75*	-75
COc1ccccc1C(=O)Oc1ccccc1C(=O)Nc1ccccc1	5	74*	1	-1	-9	9
CCOC(=O)c1c(NC(=O)CN2CCC(C)CC2)sc(C)c1C	2	45*	-7	11	-3	3
COc1ccc(C(=O)Nc2ccc(S(=O)(=O)N3CCCCC3)cc2)cc1OC	2	-5	.	-3	5	-5
O=C(NC(N1CCCC1)C(Cl)(Cl)Cl)c1ccccc1 (stereo not drawn)	6	-4	-8	0	-9	9
C=CCn1c(SCCN2C(=O)c3ccccc3C2=O)nc2scc(-c3ccc(F)cc3)c2c1=O	-3	5	55*	0	.	.
O=C(NCc1ccncn1)[C@@H]1[C@@H](CO)[C@@H]2Cn3c(cccc3=O)[C@H]1N2CC1CC1	.	.	-9	.	.	.
C/C(=N\Nc1cc(C)nc(NCc2ccccc2)n1)c1ccc([N+](=O)[O-])cc1	-4	1	4	2	86*	-86
COc1cc(OC)c2cc(C(=O)N/N=C/c3ccccc3O)[nH]c2c1	.	2	-4	1	123*	-123
COc1ccc(S(=O)(=O)Nc2cc(SCC(=O)O)c(O)c3ccccc23)cc1	28	22	61*	28	-3	3
O=C(NC1CCCCC1)N1CCN(c2nc(-c3ccccc3)cs2)CC1	-6	59*	10	-8	19	-19
O=C(CCN1CCCCO1)N1CCCC(Nc2ccc(F)c(F)c2)C1 (stereo not drawn)	4	3	3	0	43	-43
CCOC(=O)c1ccc(-c2c(C)cc3oc(=O)cc(-c4ccccc4)c3c2C)cc1	3	-2	-2	-1	73*	-73
O=C(C1=C[C@@H](c2ccc(Br)cc2)C[C@@H](OCc2ccc(CO)cc2)O1)N1CCN(Cc2ccccc2)CC1	.	1	-8	0	-63	63*
SMILES	miR-122 sensor	CAL PDZ FP-1	ARNT TACC3 PPI	CAL PDZ FP-2	SR-BI DiI inh	SR-BI uptake up
O=C1OC(COc2ccc(Br)cc2)CN1c1ccccc1 (stereo not drawn)	.	87*	-2	-1	-34	34
COc1ccc(/C=N/NC(=O)C(=O)Nc2ccccn2)cc1OC	.	-1	0	-1	3	-3
CCOC(=O)c1c(C)[nH]c(C)c1C(=O)COC(=O)C1CC(=O)N(CCc2ccccc2)C1 (stereo not drawn)	-13	36*	-1	0	15	-15
C[C@H](CO)N1C[C@H](C)[C@H](CN(C)CC2CCCCC2)OCCCC[C@H](C)Oc2ccc(NS(=O)(=O)c3cn(C)cn3)cc2C1=O	-2[16.7 µM]	.	-1	.	.	.
CC(C)Cc1nnc(NC(=O)c2cccc(S(=O)(=O)N3CCN(C)CC3)c2)s1	7	1	-7	3	23	-23
CCOc1ccccc1NC(=O)c1cc(-c2cc(OC)c(OC)c(OC)c2)nc2ccccc12	1	.	.	-4	72*	-72
C[C@H](CO)N1C[C@H](C)[C@H](CN(C)S(=O)(=O)c2ccccc2)Oc2ccc(NC(=O)Nc3cccc4ccccc34)cc2C1=O	-9[16.7 µM]	.	23	.	.	.
CCOC(=O)c1c[nH]c2c(Cl)ccc(Cl)c2c1=O	6	.	.	-2	-2	2
COc1ccc(-n2c(=O)c3ccccc3c3ccccc3c2=O)c(OC)c1	.	-1	-4	0	-27	27
CCN(CC)c1ccc(/C=C2\CCC(/C=N/NC(=O)c3ccc(=O)n(C)c3)=C2N2CCOCC2)cc1	.	1	.	-1	100*	-100
C=C(NC(=O)C(=C)NC(=O)c1csc(C2=NC3c4csc(n4)C4NC(=O)c5csc(n5)C(C(C)(O)C(C)O)NC(=O)C5CSC(=N5)/C(=C/C)NC(=O)C(C(C)O)NC(=O)c5csc(n5)C3(CC2)NC(=O)C(C)NC(=O)C(=C)NC(=O)C(=C)NC(=O)C(C(C)C)NC2C=Cc3c(C(C)O)cc(nc3C2O)C(=O)OC4C)n1)C(N)=O (stereo not drawn)	.	-4	6	-2	-143	143*
CO[C@H]1CN(C)C(=O)c2cc(NS(=O)(=O)c3cccc(F)c3)ccc2OC[C@@H](C)NC[C@@H]1C	.	.	-6	.	.	.
COc1cccc(N2[C@@H](CC(=O)O)c3ccccc3S2(=O)=O)c1	.	3	.	0	-13	13
COc1ccc(NC(=O)N[C@@H]2CC[C@@H](CCNC(=O)Cc3ccncc3)O[C@H]2CO)cc1	.	.	-6	.	.	.
O=C(C[C@@H]1CC[C@H]2[C@@H](COC[C@@H](O)CN2C(=O)C2CCCC2)O1)NCc1ccncc1	138*[16.7 µM]	.	-14	.	.	.
Cc1c(/C=N\NC(=O)c2cccc(F)c2)cnn1C	1	-4	-1	-2	-14	14
C[C@H](CO)N1C[C@H](C)[C@@H](CN(C)S(=O)(=O)c2cccs2)Oc2ccc(NS(=O)(=O)c3cn(C)cn3)cc2CC1=O	-3[16.7 µM]	.	4	.	.	.
O=C(C(c1ccccc1)c1ccccc1)N1CCN(Cc2ccccn2)CC1	-6	31*	1	-1	-21	21
